TRPC4 agonist = activators of mouse TRPC4 channel. HEK293 TRPC4beta/mu-opioid, Fluo4 calcium fluorescence; stronger effect = higher value. B-score at 10 µM. hit rate 0.49% among 310,000. AID 2237;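 active means B-score above 5 SD of library B-scores, and initial fluorescence ratio not above library mean plus 5 SD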;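 further: positive B-score marks a calcium rise read as TRPC4 activation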
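Material: HEK293 stable line with TRPC4beta plus mu-opioid receptor; technique: Fluo4 calcium-sensitive dye fluorescence, kinetic, 1 Hz baseline; timing: Fluo4 dye loading 45 min at room temperature, 110 s recording; controls: assay buffer as low control, maximal DAMGO as high control; read-out: integrated baseline-normalised fluorescence ratio, converted to per-well B score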
TRPC6 inh = mouse TRPC6 channel inhibition. Q61143. HEK293-TRPC6, membrane potential dye, ACh-evoked depolarization; stronger effect = lower value. B-score at 10 µM. hit rate 1.1% among 310,000;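 active means B-score under library mean minus 3 SD, initial fluorescence not abnormally high, positive integrated signal ratio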;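 further: B-score derived from integrated fluorescence ratio over the kinetic read; more negative B-score means stronger inhibition of depolarization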
Target sequence (Q61143 whole entry, looked up): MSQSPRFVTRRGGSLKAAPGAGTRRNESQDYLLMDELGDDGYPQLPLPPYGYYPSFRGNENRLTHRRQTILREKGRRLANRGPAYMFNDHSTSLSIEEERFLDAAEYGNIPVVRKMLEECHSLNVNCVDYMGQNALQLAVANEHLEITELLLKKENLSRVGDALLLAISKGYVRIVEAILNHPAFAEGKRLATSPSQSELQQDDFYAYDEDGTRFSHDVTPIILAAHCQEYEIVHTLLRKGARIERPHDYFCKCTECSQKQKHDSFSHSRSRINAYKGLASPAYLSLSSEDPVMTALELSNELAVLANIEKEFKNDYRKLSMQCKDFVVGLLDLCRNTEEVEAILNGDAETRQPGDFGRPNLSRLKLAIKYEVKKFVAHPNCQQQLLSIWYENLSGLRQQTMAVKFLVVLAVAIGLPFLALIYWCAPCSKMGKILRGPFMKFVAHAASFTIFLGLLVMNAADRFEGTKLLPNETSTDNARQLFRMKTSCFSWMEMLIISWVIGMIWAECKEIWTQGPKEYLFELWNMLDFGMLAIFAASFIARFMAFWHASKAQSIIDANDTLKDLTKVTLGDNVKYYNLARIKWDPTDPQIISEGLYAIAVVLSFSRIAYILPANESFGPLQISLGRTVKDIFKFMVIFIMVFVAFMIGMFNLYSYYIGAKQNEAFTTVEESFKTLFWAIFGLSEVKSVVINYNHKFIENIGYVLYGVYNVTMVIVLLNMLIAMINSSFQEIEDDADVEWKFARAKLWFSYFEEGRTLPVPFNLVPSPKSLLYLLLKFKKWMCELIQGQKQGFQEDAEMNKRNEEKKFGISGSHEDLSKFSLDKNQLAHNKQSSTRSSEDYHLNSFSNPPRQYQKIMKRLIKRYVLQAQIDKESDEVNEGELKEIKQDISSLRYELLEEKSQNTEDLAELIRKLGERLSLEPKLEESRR
TRPC4 block = blocks the mouse TRPC4 cation channel. HEK293 TRPC4beta/mu-opioid, DAMGO-evoked Fluo4 calcium flux; stronger effect = lower value. B-score at 10 µM. Q9QUQ5. hit rate 0.39% among 300,000;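 active means B-score over 3 SD under the library average, no early fluorescence shift, positive overall ratio signal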
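test system = HEK293 cells with stable TRPC4beta plus mu-opioid receptor expression | detection = Fluo4 Ca2+ flux fluorescence | read-out = integrated fluorescence ratio relative to baseline, converted to per-well B score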
TRPC4 potent = allosterically enhances the mouse TRPC4 cation channel; HEK293 TRPC4beta/mu-opioid, DAMGO EC20, Fluo-4 Ca2+ flux; stronger effect = higher value; Q9QUQ5; B-score at 10 µM; hit rate 0.42% among 310,000;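 active means B-score of calcium response area above 5 SD of library B-scores, with initial fluorescence ratio within 5 SD of library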;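 further: B-score of integrated fluorescence ratio over time as area under calcium response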
TRPC6 activator = mouse TRPC6 channel activation. Q61143. HEK293-TRPC6 membrane potential dye fluorescence; stronger effect = higher value. B-score at 10 µM. hit rate 0.13% among 310,000;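 active means B-score of the integrated fluorescence ratio above library mean plus 3 SD, and starting fluorescence ratio within library mean plus 5 SD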;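 further: higher score means more depolarization so channel activation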
TRPC4 spec 2 = second selectivity test of TRPC6 inhibitors: effect on mouse TRPC4 | HEK293 TRPC4/MOR, membrane potential dye fluorescence; channel activated by saturating DAMGO dose | shares compounds with TRPC6 inh | inhibition, % at 10 µM | hit rate 42% among 920;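 active means compounds whose fluorescence signal differed from control wells by over 3 SD, either direction, in both duplicate plates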
TRPC4 spec = selectivity of TRPC6 inhibitors: effect on mouse TRPC4. AID 2777. hit rate 61% among 920. shares compounds with TRPC6 inh. activity change, negative = inhibition, % at 10 µM. HEK293 TRPC4/mu-opioid, membrane potential fluorescence;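 active means rise or fall in signal beyond 3 SD of buffer-only wells in both replicate plates, either sign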;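 further: integrated kinetic ratio of fluorescence range over baseline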
HEK293 MPD ctr 2-1 = parental HEK293 nonspecific activity of TRPC6 inhibitors, second screen; parental HEK293 membrane potential dye fluorescence; maximal acetylcholine challenge after compound addition; shares compounds with TRPC6 inh; AID 2779; hit rate 31% among 920; signal change vs control, % at 10 µM;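 active means membrane potential signal moving either way by over 3 SD of the maximum-effect control, in both duplicate plates, meaning non-specific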
HEK293 MPD ctr-1 = counter-screen for TRPC6 inhibitors: effect in parental HEK293 cells. shares compounds with TRPC6 inh. parental HEK293 membrane potential dye fluorescence. membrane potential signal change, % at 10 µM. hit rate 60% among 920. AID 2780;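 active means membrane potential signal shifting up or down by more than 3 SD of buffer-only wells, on both duplicate plates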
HEK293 MPD ctr-2 = counter-screen for TRPC6 modulators: effect in parental HEK293 cells. membrane potential signal change, % at 10 µM. membrane potential dye fluorescence. hit rate 51% among 2,400. shares compounds with TRPC6 inh;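 active means membrane potential signal moves up or down beyond 5 SD from buffer-only wells, on both duplicate plates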
HEK293 MPD ctr 2-2 = second check of TRPC6 modulator effects in parental HEK293 cells; shares compounds with TRPC6 inh; membrane potential dye fluorescence; after compound, maximal acetylcholine stimulation; inhibition, % at 10 µM; hit rate 14% among 2,400; AID 488926;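 active means membrane potential signal drops by more than 5 SD from the mean control signal, in both duplicate plates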;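 further: plate controls were acetylcholine ECmax control wells for no effect and buffer only wells for full effect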
TRPC4/MOR mod = mouse TRPC4 off-target activity of TRPC6 modulators | percent change from control (negative = decrease, positive = increase), % at 10 µM | AID 488927 | shares compounds with TRPC6 inh | hit rate 69% among 2,400 | HEK293 TRPC4/mu-opioid, membrane potential fluorescence;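 active means membrane potential signal moved up or down beyond 5 SD of buffer control wells, in both duplicate plates, actives on both sides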;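 further: plate controls were assay buffer wells for no effect and DAMGO maximal-effect wells for full effect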
TRPC4/MOR inh 2 = second selectivity test of TRPC6 modulators against mouse TRPC4. AID 488928. shares compounds with TRPC6 inh. hit rate 55% among 2,400. inhibition, % at 10 µM. HEK293 TRPC4/mu-opioid, membrane potential dye fluorescence; stimulated with maximal-effect DAMGO;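 active means drop in membrane potential signal beyond 5 SD of the control wells in both duplicate plates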;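 further: TRPC4 counter screen for TRPC6 hits run under conditions tuned for TRPC6 not TRPC4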
TRPC6 inh conf = mouse TRPC6 inhibitor confirmation; shares compounds with TRPC6 inh; HEK293-TRPC6, membrane potential dye, ACh-evoked depolarization; inhibition, % at 10 µM; hit rate 43% among 3,300; AID 488960;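 active means fluorescence ratio falls more than 5 SD below the full-stimulation control mean, in both duplicate runs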;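 further: integrated fluorescence ratio of peak minus minimum over baseline after agonist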
TRPC6 act conf = mouse TRPC6 activator confirmation; shares compounds with TRPC6 inh; HEK293-TRPC6 membrane potential dye fluorescence, FDSS; activation, % at 10 µM; hit rate 11% among 2,800; AID 488961;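 active means ratio signal rise beyond 5 SD above unstimulated control wells' mean, seen in both duplicate runs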;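 further: plate controls were buffer EC0 wells for no effect and acetylcholine ECmax response for full effect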
* marks the source's active call; other numbers are inactive results. Compounds with a hit are over-represented: about 2.3% of the library has one in this group of screens.

For Oc1ccccc1Nc1nc(NCC2CCCO2)c2ccccc2n1 (centres undefined) the results were TRPC4 agonist inactive, TRPC6 inh -14.7*, TRPC4 block inactive, TRPC4 potent inactive, TRPC6 activator inactive, TRPC4 spec 2 28.5%*, TRPC4 spec -22.0%*, HEK293 MPD ctr 2-1 inactive, HEK293 MPD ctr-1 -273.0%*, TRPC6 inh conf 74.6%* and TRPC6 act conf inactive.
For COc1cc(/C=N/NC(=O)Cn2nc([N+](=O)[O-])cc2C)cc(Br)c1OCc1ccccc1 the results were TRPC4 agonist inactive, TRPC6 inh -5.08*, TRPC4 block inactive, TRPC4 potent inactive, TRPC6 activator inactive, HEK293 MPD ctr-2 inactive, HEK293 MPD ctr 2-2 inactive, TRPC4/MOR mod inactive, TRPC4/MOR inh 2 inactive, TRPC6 inh conf inactive and TRPC6 act conf inactive.
For O=S(=O)(c1cccc2cccnc12)N1CCCCC1 the results were TRPC4 agonist inactive, TRPC6 inh inactive, TRPC4 block inactive, TRPC4 potent inactive and TRPC6 activator inactive.
`CCCCNC(=S)N(CCN(C)C)Cc1cc2cc3c(cc2[nH]c1=O)OCCO3` gave TRPC4 agonist inactive, TRPC6 inh inactive, TRPC4 block inactive, TRPC4 potent inactive and TRPC6 activator inactive.
CCOC(=O)C1CCN(c2cc(C)nc3ccc(OC)cc23)CC1 was read as TRPC4 agonist inactive, TRPC6 inh -8.94*, TRPC4 block inactive, TRPC4 potent inactive, TRPC6 activator inactive, HEK293 MPD ctr-2 -235.5%*, HEK293 MPD ctr 2-2 85.0%*, TRPC4/MOR mod -36.5%*, TRPC4/MOR inh 2 69.5%*, TRPC6 inh conf 86.5%* and TRPC6 act conf inactive.
For Cc1ccc(NS(=O)(=O)c2cc3[nH]c(=O)c(=O)[nH]c3cc2C)c(C)c1 the results were TRPC4 agonist inactive, TRPC6 inh inactive, TRPC4 block inactive, TRPC4 potent inactive and TRPC6 activator inactive.
For Cc1ccc2cc(C=C(C#N)C#N)c(N3CCCCC3)nc2c1 the results were TRPC4 agonist inactive, TRPC6 inh -7.1*, TRPC4 block inactive, TRPC4 potent inactive, TRPC6 activator inactive, TRPC4 spec 2 inactive, TRPC4 spec inactive, HEK293 MPD ctr 2-1 inactive, HEK293 MPD ctr-1 inactive, TRPC6 inh conf inactive and TRPC6 act conf inactive.
For CCCSc1nc(N)c2c3c(sc2n1)CN(C)CC3 the results were TRPC4 agonist inactive, TRPC6 inh -7.11*, TRPC4 block inactive, TRPC4 potent inactive, TRPC6 activator inactive, HEK293 MPD ctr-2 -111.5%*, HEK293 MPD ctr 2-2 inactive, TRPC4/MOR mod -26.5%*, TRPC4/MOR inh 2 inactive, TRPC6 inh conf inactive and TRPC6 act conf inactive.
Cc1cc(N2CCN(C)CC2)nc2ccc(NC(=O)CCC(=O)NCCc3ccc(Cl)cc3)cc12 was read as TRPC4 agonist inactive, TRPC6 inh inactive, TRPC4 block inactive, TRPC4 potent inactive and TRPC6 activator inactive.
CNC(=O)N(O)C1N(/N=C/c2cc(Br)ccc2O)C(=S)SC1(C)C (centres undefined) was read as TRPC4 agonist inactive, TRPC6 inh -6.71*, TRPC4 block inactive, TRPC4 potent inactive, TRPC6 activator inactive, TRPC4 spec 2 inactive, TRPC4 spec -12.3%*, HEK293 MPD ctr 2-1 inactive, HEK293 MPD ctr-1 -212.0%*, TRPC6 inh conf inactive and TRPC6 act conf inactive.
For COc1ccc(-c2cc(=O)oc3cc(OC(C)C(=O)NCc4ccccn4)ccc23)cc1 (centres undefined) the results were TRPC4 agonist inactive, TRPC6 inh inactive, TRPC4 block inactive, TRPC4 potent inactive and TRPC6 activator inactive.
For CC(C)N1CCC2(CC1)N=C(c1ccc3c(c1)OCO3)CC(c1cc(Cl)ccc1O)N2 (centres undefined) the results were TRPC4 agonist inactive, TRPC6 inh -7.14*, TRPC4 block inactive, TRPC4 potent inactive, TRPC6 activator inactive, TRPC4 spec 2 34.0%*, TRPC4 spec inactive, HEK293 MPD ctr 2-1 inactive, HEK293 MPD ctr-1 inactive, TRPC6 inh conf inactive and TRPC6 act conf inactive.
Screening CN1CCN(C2=C(NS(=O)(=O)c3cccs3)C(=O)c3ccccc3C2=O)CC1 returned TRPC4 agonist inactive, TRPC6 inh inactive, TRPC4 block inactive, TRPC4 potent inactive and TRPC6 activator inactive.
Screening Cc1cccc(OCCN2CCOCC2)c1C returned TRPC4 agonist inactive, TRPC6 inh inactive, TRPC4 block inactive, TRPC4 potent inactive and TRPC6 activator inactive.
Screening Cc1oc(-c2ccc(Cl)cc2)nc1CS(=O)CC(=O)NC1CCCCC1 (centres undefined) returned TRPC4 agonist inactive, TRPC6 inh inactive, TRPC4 block inactive, TRPC4 potent inactive and TRPC6 activator inactive.
Screening COc1ccc(Cl)cc1Nc1cc(C)nc2ccccc12 returned TRPC4 agonist inactive, TRPC6 inh -5.4*, TRPC4 block inactive, TRPC4 potent inactive, TRPC6 activator inactive, HEK293 MPD ctr-2 -75.5%*, HEK293 MPD ctr 2-2 inactive, TRPC4/MOR mod -12.0%*, TRPC4/MOR inh 2 70.0%*, TRPC6 inh conf 56.0%* and TRPC6 act conf inactive.
